Source: PubChem
Only some compounds are listed: those with a hit (about 5.9% of all), similar ones and a draw of the others.
T cruzi growth-1: inhibitors of T. cruzi proliferation; T. cruzi beta-gal in NIH3T3, GalScreen luminescence, 90 h; inhibition, % at 8.34 µM; 77,000 compounds, 5.9% hits;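 active means mean inhibition above about 93%, with at least 55% of replicates each passing it, limit read from the data, passing the limit was not always enough; inconclusive means only one of those two conditions holds; inactive means neither condition holds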
Pf Dd2 growth: inhibitors of Plasmodium falciparum Dd2 growth. P. falciparum Dd2 growth, SYBR Green, 72 h; stronger effect = lower value. activity change, % at 10 µM. 94,000 compounds, 2.3% hits. AID 1159554; in the data active means activity change below about -80%; inconclusive means no clear call, values can overlap the other calls
GASC1 inh: blocks human GASC-1 (KDM4C) demethylase activity; Q9H3R0; GST-KDM4C 2-372, H3K9me3 peptide, LANCE TR-FRET; inhibition, % at 12.5 µM; 96,000 compounds, 0.15% hits; AID 720574;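 active means mean replicate inhibition above about 25%, with at least 55% of replicates also reaching it, limit read from the data, passing the limit was not always enough; inconclusive means only one of those two conditions met; inactive means neither condition met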
Target sequence (Q9H3R0 2-372 limits assumed): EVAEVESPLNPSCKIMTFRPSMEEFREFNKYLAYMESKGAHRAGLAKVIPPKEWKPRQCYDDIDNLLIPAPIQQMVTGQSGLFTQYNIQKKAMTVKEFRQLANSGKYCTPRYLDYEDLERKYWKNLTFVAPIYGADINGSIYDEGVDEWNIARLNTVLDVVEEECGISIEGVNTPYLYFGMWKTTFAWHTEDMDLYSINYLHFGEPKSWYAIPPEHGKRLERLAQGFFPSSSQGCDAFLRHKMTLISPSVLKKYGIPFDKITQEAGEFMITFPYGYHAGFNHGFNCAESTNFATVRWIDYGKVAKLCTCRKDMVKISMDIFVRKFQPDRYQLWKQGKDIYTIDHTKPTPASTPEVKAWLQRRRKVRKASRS
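Material: GST-tagged GASC-1 (JMJD2C) catalytic fragment, aa 2-372. Input: enzyme final amount 10 nM. Medium: HEPES buffer, pH 7.5, plus ascorbate. Reagent: H3K9me3 peptide substrate, Fe(II), 2-oxoglutarate. Doses: single dose. Times: reaction 30 min RT, detection step 1 h RT. Measured by: LANCE TR-FRET. Evaluation: Fall in 671/618 emission ratio as inhibition.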
IDH1 R132H inh: blocks human IDH1 R132H reductase activity; O75874; diaphorase/resazurin fluorescence, 60 min; inhibition, % at 10 µM; 70,000 compounds, 0.18% hits; AID 624101; in the data active means inhibition above about 34%; inconclusive means no clear call, values can overlap the other calls; inactive means below about 11%;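 further: 0% = DMSO and 100% = no enzyme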
Target sequence (O75874 whole entry R132H): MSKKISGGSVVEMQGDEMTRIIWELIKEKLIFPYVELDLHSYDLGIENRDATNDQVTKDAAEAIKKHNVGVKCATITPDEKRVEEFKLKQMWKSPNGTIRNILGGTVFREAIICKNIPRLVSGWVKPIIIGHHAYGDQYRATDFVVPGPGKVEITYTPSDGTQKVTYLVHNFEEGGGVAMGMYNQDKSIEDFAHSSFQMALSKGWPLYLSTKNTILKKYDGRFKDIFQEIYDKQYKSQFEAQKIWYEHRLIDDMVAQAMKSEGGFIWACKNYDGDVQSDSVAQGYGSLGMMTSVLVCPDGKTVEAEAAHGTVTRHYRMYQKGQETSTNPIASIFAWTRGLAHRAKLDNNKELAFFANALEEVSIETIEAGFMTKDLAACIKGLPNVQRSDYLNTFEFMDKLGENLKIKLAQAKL
T cruzi growth-2: blocks T. cruzi growth in NIH3T3 host cells | inhibition, % at 8.35 µM | T. cruzi beta-gal in NIH3T3, GalScreen luminescence, 90 h | 5,600 compounds, 72% hits | shares compounds with T cruzi growth-1;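 active means mean replicate inhibition above about 95% and at least 55% of replicates individually reaching it, limit read from the data; inconclusive means only one of the two criteria is met; inactive means neither criterion is met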
T cruzi growth-3: blocks T. cruzi growth in NIH3T3 host cells; inhibition, % at 2.09 µM; 5,600 compounds, 21% hits; shares compounds with T cruzi growth-1; T. cruzi beta-gal in NIH3T3, GalScreen luminescence, 90 h; AID 651740;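 active means mean inhibition above about 95%, with at least 55% of replicates also reaching it, limit read from the data; inconclusive means meets just one of the two conditions; inactive means meets neither condition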;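 further: plate controls were neutral control median for no effect and positive control median for full effect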
3T3 cytotox: NIH/3T3 (mouse) viability loss; AID 651742; cytotoxicity (signal decrease), % at 8.35 µM; NIH/3T3 viability, CellTiter-Glo ATP luminescence, 90 h; 5,600 compounds, 14% hits; shares compounds with T cruzi growth-1;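 active means mean signal decrease across replicates above about 35% based on untreated-well scatter, with enough replicates individually passing, limit read from the data; inconclusive means no rule stated though some were filed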;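 further: 0% = median of neutral control wells and 100% = median of positive control wells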
3T3 cytotox 2: NIH/3T3 (mouse) viability loss; shares compounds with T cruzi growth-1; NIH/3T3 viability, CellTiter-Glo ATP luminescence, 90 h; inhibition, % at 24.9 µM; 5,600 compounds, 56% hits; AID 651744;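 active means mean loss of cell viability signal at or above a set limit, and enough replicates individually reaching it; inconclusive means meets only the mean limit or only the replicate share; inactive means meets neither condition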;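 further: 0% = median of neutral control wells and 100% = median of positive control wells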
* marks the source's active call; other numbers are inactive results; ? = inconclusive; nt = not tested or not shown; ! = not active in a repeat.

SMILES	T cruzi growth-1	Pf Dd2 growth	GASC1 inh	IDH1 R132H inh	T cruzi growth-2	T cruzi growth-3	3T3 cytotox	3T3 cytotox 2
COc1ccc(NC(=O)N(C)C[C@@H]2Oc3cc(-c4ccc(C)cc4)ccc3S(=O)(=O)N([C@H](C)CO)C[C@@H]2C)cc1	122.6*	-90.5*	-0.5	-1.8	104.8*	84.9	47.4*	25.1
Cc1ccccc1S(=O)(=O)N1CCCCN2[C@@H](CO)[C@H](c3ccc(-c4cccc(F)c4)cc3)[C@@H]2C1	105.9*	-9.1	-0.4	nt	88.4	103.5*	55.9*	102.9*
CC(=O)C(C#N)C(=O)Nc1cc(Br)ccc1Br (stereo not given)	nt	nt	nt	-0.4	nt	nt	nt	nt
O=C(CNS(=O)(=O)c1ccccc1)Nc1cccc(Cl)c1Cl	nt	nt	nt	-0.3	nt	nt	nt	nt
N#C[C@H]1[C@@H](c2ccc(-c3cccc(F)c3)cc2)[C@@H](CO)N1c1nc(-c2ccccc2)cs1	94.3	24.8	1.5	nt	nt	nt	nt	nt
COc1ccccc1NC(=O)CNC(=O)c1ccc(OC)c(OC)c1	nt	nt	nt	-0.2	nt	nt	nt	nt
C[C@H](CO)N1C[C@H](C)[C@@H](CN(C)C(=O)Nc2ccc(C(F)(F)F)cc2)OCCCC[C@H](C)Oc2ccc(NS(=O)(=O)c3ccc(Cl)cc3)cc2C1=O	91.9	-74.9	-2.4	6.1	nt	nt	nt	nt
C[C@H](CO)N1C[C@H](C)[C@H](CN(C)Cc2ccccc2)Oc2cc(/C=C/c3ccccc3)ccc2S1(=O)=O	102.6*	-32.0	0.1	-0.5	100.4*	100.0*	-3.9	104.1*
CC(C)(C)C1CCc2c(sc(NC(=O)COc3ccccc3Cl)c2C(N)=O)C1 (stereo not given)	nt	nt	nt	0.3	nt	nt	nt	nt
COc1cccc(S(=O)(=O)Nc2ccc3c(c2)[C@H]2C[C@H](CC(=O)NCc4ccc(Cl)cc4)O[C@@H](CO)[C@H]2O3)c1	145.7*	-2.7	-6.3	-0.6	108.1*	35.9	-1.6	8.1
O=C(CSc1nnnn1-c1ccccc1)Nc1cccc(I)c1	nt	nt	nt	0.4	nt	nt	nt	nt
COc1ccc(NC(=O)Nc2ccc3c(c2)C(=O)N([C@H](C)CO)C[C@@H](C)[C@H](CN(C)S(=O)(=O)c2ccc(Cl)cc2)OCCCC[C@@H](C)O3)cc1	115.2*	-76.7	-0.5	1.0	104.5*	101.1*	-5.4	17.9
C[C@H](CO)N1C[C@H](C)[C@H](CN(C)C(=O)Nc2ccc(F)cc2)OCCCC[C@H](C)Oc2ccc(NC(=O)Cc3ccccc3)cc2C1=O	104.3*	4.5	-1.4	nt	101.3*	40.4	-21.1	6.1
O=C(C[C@H]1C[C@@H]2c3cc(NC(=O)Nc4ccc(C(F)(F)F)cc4)ccc3O[C@@H]2[C@H](CO)O1)NCc1ccc(Cl)cc1	?	1.6	0.0	-0.4	107.7*	49.2	21.7	-3.6
O=C(NCCN1CCOCC1)C(=O)Nc1cccc(F)c1	nt	nt	nt	1.9	nt	nt	nt	nt
COc1ccc(S(=O)(=O)N(C)C[C@H]2Oc3cc(C#CC4CCCCC4)ccc3S(=O)(=O)N([C@H](C)CO)C[C@H]2C)cc1	54.6	-66.2	-1.1	-2.3	nt	nt	nt	nt
Cc1ccc(-c2ccc([C@H]3[C@@H](CO)N4CCCCN(C(=O)c5ccc(F)cc5)C[C@H]34)cc2)cc1	103.3*	-50.2	-1.9	nt	105.8*	100.9*	46.0*	103.5*
C[C@@H]1CCCCO[C@H](CN(C)Cc2ccc(C(F)(F)F)cc2)[C@H](C)CN([C@H](C)CO)C(=O)c2cc(NC(=O)C3CCCCC3)ccc2O1	?	-37.2	-3.5	nt	96.5*	110.1*	-2.6	14.5
C/C=C/c1ccc2c(c1)O[C@@H](CN(C)C(=O)Nc1ccc(C(F)(F)F)cc1)[C@@H](C)CN([C@H](C)CO)S2(=O)=O	110.1*	-28.9	-0.3	-0.4	100.8*	81.0	59.0*	51.9*
Cc1ccc(C)c(S(=O)(=O)/N=C(\c2ccccc2)N(C)C)c1	nt	nt	nt	-0.5	nt	nt	nt	nt
O=C(C[C@H]1CC[C@H](NC(=O)Nc2ccc(C(F)(F)F)cc2)[C@@H](CO)O1)NCc1cc(F)cc(F)c1	103.3*	-38.5	-1.8	-0.3	76.8	-24.1	-7.0	9.7
C[C@@H]1CN([C@@H](C)CO)C(=O)c2cc(NC(=O)NC3CCCCC3)ccc2O[C@@H](C)CCCCO[C@@H]1CN(C)C(=O)Nc1ccccc1	14.1	-54.0	0.7	nt	nt	nt	nt	nt
C[C@@H]1CCCCO[C@@H](CN(C)S(=O)(=O)c2ccccc2)[C@@H](C)CN([C@H](C)CO)C(=O)c2cc(NC(=O)Nc3ccc(C(F)(F)F)cc3)ccc2O1	55.9	-71.3	0.4	1.1	nt	nt	nt	nt
CC(C)NC(=O)Nc1cccc2c1O[C@H](CN(C)C(=O)Nc1ccc3c(c1)OCO3)[C@@H](C)CN([C@@H](C)CO)C2=O	10.3	15.5	2.3	3.0	nt	nt	nt	nt
C[C@@H]1CN([C@@H](C)CO)C(=O)c2cc(C#Cc3ccccc3F)cnc2O[C@@H]1CN(C)S(=O)(=O)c1ccccc1	114.0*	-31.4	-3.6	0.2	98.8*	69.8	30.7	49.8*
SMILES	T cruzi growth-1	Pf Dd2 growth	GASC1 inh	IDH1 R132H inh	T cruzi growth-2	T cruzi growth-3	3T3 cytotox	3T3 cytotox 2
C[C@@H]1CCCCO[C@H](CN(C)C(=O)c2ccccc2)[C@H](C)CN([C@@H](C)CO)C(=O)c2cc(NC(=O)Nc3ccc(C(F)(F)F)cc3)ccc2O1	?	-61.5	-0.5	nt	101.0*	111.6*	20.1	48.5*
O=C(Nc1ccccc1)N1CCCCN2[C@H](C1)[C@@H](c1ccc(C#CC3CC3)cc1)[C@@H]2CO	105.2*	1.2	-0.3	nt	95.7*	80.2	42.9*	103.6*
COc1ccc(NC(=O)N(C)C[C@@H]2Oc3c(NC(=O)CCCCCC(=O)Nc4ccccc4N)cccc3C(=O)N([C@@H](C)CO)C[C@@H]2C)cc1	nt	-61.0	-0.4	-0.3	nt	nt	nt	nt
O=C(O)CC(CC(=O)Nc1cc(C(F)(F)F)cc(C(F)(F)F)c1)c1ccc(Cl)cc1Cl (stereo not given)	nt	nt	nt	0.4	nt	nt	nt	nt
CC(C)c1cc(I)ccc1NC(=O)CSc1nc2ccccc2c(=O)[nH]1	nt	nt	nt	-0.1	nt	nt	nt	nt
COc1ccccc1CN1C[C@@H]2N[C@H](C1)C2c1ccc(-c2cccc(C#N)c2)cc1 (stereo not given in full)	nt	-23.8	-1.1	nt	nt	nt	nt	nt
COc1ccc(Cl)cc1NC(=O)c1ccccc1N(Cc1ccccc1)S(C)(=O)=O	nt	nt	nt	0.0	nt	nt	nt	nt
Cc1ccc(F)cc1N1C(=O)COCC1=O	nt	nt	nt	-1.2	nt	nt	nt	nt
O=C(CCc1nc(-c2ccccc2)no1)Nc1ccccc1Cl	nt	nt	nt	-0.2	nt	nt	nt	nt
COCC1OC(OC(C)(C)C2CCC3(C)C(O2)C(O)CC2(C)/C(=C4\CCC(O)C(C)(CCC(O)C(C)(C)O)C4)CCC23)C(NC(C)=O)C(O)C1O (stereo not given)	nt	nt	nt	3.2	nt	nt	nt	nt
C[C@H](CO)N1C[C@H](C)[C@H](CN(C)C(=O)Nc2ccc(C(F)(F)F)cc2)OCCCC[C@H](C)Oc2ccc(N(C)C)cc2C1=O	100.9*	-65.0	-1.7	nt	105.8*	78.3	-3.8	39.5*
